The text below walks through data of ChEMBL document CHEMBL1139825, “Kinesin spindle protein (KSP) inhibitors. Part 7: Design and synthesis of 3,3-disubstituted dihydropyrazolobenzoxazines as potent inhibitors of the mitotic kinesin KSP” (Bioorg Med Chem Lett, 2007).

Data set [1] deals with T1, Kinesin-like protein KIF11 (Homo sapiens, UniProt P52732).
T1 sequence (P52732 whole entry): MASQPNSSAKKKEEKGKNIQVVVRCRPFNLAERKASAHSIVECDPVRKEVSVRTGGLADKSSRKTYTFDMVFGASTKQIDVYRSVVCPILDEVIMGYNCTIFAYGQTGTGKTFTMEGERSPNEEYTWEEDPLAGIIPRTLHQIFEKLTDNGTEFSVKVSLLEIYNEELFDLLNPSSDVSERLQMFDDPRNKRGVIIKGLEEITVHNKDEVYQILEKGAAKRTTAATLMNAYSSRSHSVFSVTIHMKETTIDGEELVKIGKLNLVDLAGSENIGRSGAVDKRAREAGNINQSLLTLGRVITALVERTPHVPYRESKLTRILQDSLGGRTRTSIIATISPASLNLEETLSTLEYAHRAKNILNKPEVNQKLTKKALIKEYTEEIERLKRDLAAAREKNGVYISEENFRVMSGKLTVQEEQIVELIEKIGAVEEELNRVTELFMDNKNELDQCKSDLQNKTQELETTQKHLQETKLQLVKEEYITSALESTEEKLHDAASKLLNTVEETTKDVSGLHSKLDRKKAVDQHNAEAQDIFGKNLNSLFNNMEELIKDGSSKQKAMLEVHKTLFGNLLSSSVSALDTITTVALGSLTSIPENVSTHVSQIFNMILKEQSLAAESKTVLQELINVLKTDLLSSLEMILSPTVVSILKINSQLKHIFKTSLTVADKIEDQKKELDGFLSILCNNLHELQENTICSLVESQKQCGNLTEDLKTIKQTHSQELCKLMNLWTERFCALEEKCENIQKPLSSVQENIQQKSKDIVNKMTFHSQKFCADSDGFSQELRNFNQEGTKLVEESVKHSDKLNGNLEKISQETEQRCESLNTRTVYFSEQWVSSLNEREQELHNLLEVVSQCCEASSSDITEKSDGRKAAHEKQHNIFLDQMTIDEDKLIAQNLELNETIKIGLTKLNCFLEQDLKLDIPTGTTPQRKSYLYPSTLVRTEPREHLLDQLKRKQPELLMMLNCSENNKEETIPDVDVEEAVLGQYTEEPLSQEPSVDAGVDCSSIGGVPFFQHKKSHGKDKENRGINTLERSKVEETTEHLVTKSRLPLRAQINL
Briefly: Inhibition of kinesin spindle protein.

Data set [2] is filed under the species Canis familiaris. In words: Induction of QTc prolongation in canine cardiovascular model at 35 uM. The data set is classed as functional, organism-based. The note with it: Canis lupus familiaris, Heart.
Data set [3] in a line: Half life in dog at 0.25 mg/kg, iv. The note with it: in vivo. The data set is classed as ADME, organism-based, Canis lupus familiaris. Also on record: dose 0.25 mg/kg, route intravenous. In outline:
(§1)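 Cassette intravenous dosing in dogs, compounds given together as a DMSO solution at 0.25 mg/kg. Two dogs per dose, with the value being their average. Individual determinations fell within ±25% of the mean.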

The nature of data set [4]: Clearance in dog at 0.25 mg/kg, iv. The note with it: in vivo. Further details: dose 0.25 mg/kg, route intravenous. The data set is classed as ADME, organism-based, Canis lupus familiaris. The method in brief:
as §1

The nature of data set [5]: Solubility at pH 4. The data set is classed as physicochemical. Particulars: buffer.
The next data set has as its system A2780. Briefly: Mitotic arrest in human A2780 cells assessed as G2/M block after 16 hrs. The data set is classed as functional, cell-based. The note with it: A2780, 16 h. In outline:
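A2780 human ovarian carcinoma cells treated 16 h across a 7-point half-log dilution series. Mitosis-specific nucleolin phosphorylation read by electrochemiluminescence: total nucleolin captured on beads via anti-nucleolin antibody, phospho-nucleolin detected with a phospho-specific IgM plus ruthenium-labelled anti-mouse IgM. EC50 is the mean of at least two independent determinations.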

The nature of data set [6]: Ratio of IC50 for KB-V-1 cells to IC50 for KB-3-1 cells after 16 hrs. The data set is classed as functional, Homo sapiens. The method in brief: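 Mitotic arrest measured in Pgp-high KB-V-1 cells (derived from parental KB-3-1 by culture with vinblastine; >500-fold higher Pgp mRNA and protein) and in parental KB-3-1 cells. 16 h incubation, 11-point half-log dilution series. Read-out is phospho-nucleolin level. The ratio is the IC50 in KB-V-1 divided by the IC50 in KB-3-1.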

For data set [7], the target named is Voltage-gated inwardly rectifying potassium channel KCNH2 (Homo sapiens, UniProt Q12809). Briefly: Inhibition of hERG expressed in HEK cells. The data set is classed as toxicity, cell-based, HEK293. Background: Block of hERG is tested as a sign of cardiac risk.
The species entered for data set [8] is Canis familiaris. Briefly: Induction of QTc prolongation in canine cardiovascular model. The data set is classed as functional, organism-based. The note with it: Canis lupus familiaris; Heart.

Activity calls are given as the source filed them. No cut-off for these calls is given here.

Chain of Voltage-gated inwardly rectifying potassium channel KCNH2 (Q12809 whole entry): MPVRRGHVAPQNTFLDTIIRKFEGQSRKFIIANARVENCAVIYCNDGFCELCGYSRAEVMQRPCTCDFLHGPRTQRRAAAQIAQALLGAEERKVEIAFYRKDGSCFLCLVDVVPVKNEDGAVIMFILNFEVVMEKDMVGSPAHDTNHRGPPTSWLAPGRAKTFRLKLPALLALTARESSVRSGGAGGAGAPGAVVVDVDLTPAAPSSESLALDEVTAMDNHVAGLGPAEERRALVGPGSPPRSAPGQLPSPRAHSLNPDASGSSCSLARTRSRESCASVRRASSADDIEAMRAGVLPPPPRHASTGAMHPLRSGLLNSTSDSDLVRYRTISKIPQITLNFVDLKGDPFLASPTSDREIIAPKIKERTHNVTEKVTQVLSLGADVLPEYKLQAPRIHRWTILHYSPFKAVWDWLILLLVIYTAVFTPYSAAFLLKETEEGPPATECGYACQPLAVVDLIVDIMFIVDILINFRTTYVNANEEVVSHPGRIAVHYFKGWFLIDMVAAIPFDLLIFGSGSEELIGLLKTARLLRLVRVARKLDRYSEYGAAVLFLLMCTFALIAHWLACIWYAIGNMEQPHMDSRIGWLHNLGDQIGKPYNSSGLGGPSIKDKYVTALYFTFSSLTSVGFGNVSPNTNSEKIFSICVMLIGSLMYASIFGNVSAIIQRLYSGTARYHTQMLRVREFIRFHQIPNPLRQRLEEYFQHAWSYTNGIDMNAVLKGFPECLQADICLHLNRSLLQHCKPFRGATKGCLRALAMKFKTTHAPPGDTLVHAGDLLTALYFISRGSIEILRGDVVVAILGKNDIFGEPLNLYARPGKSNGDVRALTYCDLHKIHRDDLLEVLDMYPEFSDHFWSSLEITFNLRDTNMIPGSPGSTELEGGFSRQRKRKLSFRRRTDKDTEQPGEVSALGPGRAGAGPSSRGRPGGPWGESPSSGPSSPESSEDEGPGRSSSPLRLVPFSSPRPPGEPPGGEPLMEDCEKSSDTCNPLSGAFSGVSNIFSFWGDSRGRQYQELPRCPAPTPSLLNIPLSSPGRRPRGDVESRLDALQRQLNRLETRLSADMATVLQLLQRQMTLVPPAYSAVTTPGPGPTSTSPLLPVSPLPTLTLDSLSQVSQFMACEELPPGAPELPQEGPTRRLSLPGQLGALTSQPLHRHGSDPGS

In turn, `CC(=O)C1=NN2c3cc(F)ccc3OC[C@H]2[C@@]1(CCCN1CCN(C(C)=O)CC1)c1ccccc1` had an IC50 in [1] of 1.6 nM. Further, the outcome in the data set filed under Canis familiaris [2] was inactive. This molecule gave a half-life in [3] of 5.6 h. For the same molecule, the clearance in data set [4] was 14 mL/min/kg. Also, the solubility in data set [5] was above 4000 µg/mL. Also, the EC50 in the data set with A2780 was 5 nM.
For the molecule `CC(=O)C1=NN2c3cc(F)ccc3OC[C@H]2[C@@]1(CCCN1CCOCC1)c1ccccc1`, the IC50 in [1] was 0.4 nM; in data set [7], 6100 nM. The “Ratio IC50” value in [6] is given as 0.8. In addition, in the data set with A2780, the EC50 turned out to be 4.4 nM.
`CC(=O)C1=NN2c3cc(C)ccc3OC[C@H]2[C@@]1(CCCN(C)C)c1ccccc1`: the IC50 in data set [1] came to 1.8 nM; in data set [7], 2400 nM. The “Ratio IC50” value in data set [6] is on record as 2.3. The molecule also showed a half-life in data set [3] of 8.3 h. Besides, in data set [4], the clearance is 37 mL/min/kg. Besides, the EC50 in the data set on A2780 stood at 6.4 nM.
For `CC(=O)C1=NN2c3cc(Cl)ccc3OC[C@H]2C1(CCCN1CCOCC1)c1ccccc1` (mixture of isomers), the results for the IC50 in data set [1] and in data set [7] were 1.8 nM and 3300 nM, respectively. Further, the “Ratio IC50” value in data set [6] stood at 1.5. Besides, in the data set with A2780, the EC50 worked out at 13 nM.
For `CC(=O)C1=NN2c3cc(F)ccc3OC[C@H]2[C@@]1(CCCN)c1ccccc1` the same measures were 0.5 nM, 940 nM, 1.7 and 2.5 nM.
Consider `CC(=O)C1=NN2c3cc(F)ccc3OC[C@H]2[C@@]1(CCCN(C)C)c1ccccc1`, for which the IC50 in data set [1] amounted to 1.6 nM; in data set [7] it was 5940 nM. The “Ratio IC50” value in data set [6] is reported as 2.3. In data set [3], this molecule had a half-life of 5.7 h. In addition, the clearance in data set [4] was 52 mL/min/kg. Further, the EC50 in the data set with A2780 came out at 7.4 nM.
Turning to `CC(=O)C1=NN2c3cc(Cl)ccc3OC[C@H]2[C@@]1(CCCN1CCN(C(C)=O)CC1)c1ccccc1`, the IC50 in data set [1] worked out at 1 nM; in data set [7] it was 5600 nM. The “Ratio IC50” value in data set [6] is 1.6. Moreover, the EC50 in the data set with A2780 came to 9 nM.
In data set [1], `CC(=O)C1=NN2c3cc(F)ccc3OC[C@H]2[C@H]1c1ccccc1` came in with a half-maximal inhibitory concentration (IC50) of 155 nM.
Consider `CC(=O)C1=NN2c3cc(F)ccc3OC[C@H]2[C@@]1(CCCN1CCNC(=O)CC1)c1ccccc1`, for which the IC50 in [1] was 1.5 nM; in [7], 17000 nM. Moreover, the “Ratio IC50” value in [6] turned out to be 3.3. This molecule had a half-life in [3] of 2.4 h. In [4], the clearance stood at 15 mL/min/kg. In the data set on A2780, the EC50 was determined as 6.9 nM.
In the case of `CC(=O)C1=NN2c3cc(F)ccc3OC[C@H]2[C@@]1(CCCN1CCNCC1)c1ccccc1`, the IC50 in data set [1] stood at 4.3 nM; in data set [7] it was 4600 nM. The “Ratio IC50” value in data set [6] is reported as 40. The half-life in [3] is 3.5 h. The clearance in [4] worked out at 40 mL/min/kg. The 50% effective concentration (EC50) with A2780 amounted to 5 nM.
For `CC(=O)C1=NN2c3cc(F)ccc3OC[C@H]2[C@@]1(CCCO)c1ccccc1`, the results for the IC50 in data set [1] and in data set [7] were 5.2 nM and 18000 nM, respectively. For the same molecule, the “Ratio IC50” value in data set [6] is 0.6. Moreover, the EC50 with A2780 was found to be 11 nM.
In turn, `CC(=O)C1=NN2c3cc(Cl)ccc3OC[C@H]2[C@@]1(CCCN(C)C)c1ccccc1` displayed an IC50 in data set [1] of 1 nM. In addition, the EC50 in the data set with A2780 came out at 4.8 nM.
The molecule `CC(=O)C1=NN2c3ccccc3OC[C@H]2[C@H]1c1ccccc1` had an IC50 in data set [1] of 800 nM.
For `CC(=O)C1=NN2c3cc(F)ccc3OC[C@H]2[C@@]1(CCCN1CCC(=O)N(C)CC1)c1ccccc1`, the IC50 in data set [1] came out at 0.9 nM; in data set [7] it was 9600 nM. The “Ratio IC50” value in [6] is given as 2.6. In data set [3], this molecule gave a half-life of 3.9 h. In [4], this molecule returned a clearance of 11 mL/min/kg. The EC50 with A2780 was 4.8 nM.
In turn, `CC(=O)C1=NN(c2cc(F)ccc2F)C[C@@]1(CCCN1CCN(C(C)=O)CC1)c1ccccc1` returned an IC50 in data set [1] of 3 nM. In addition, the result in the data set listed under Canis familiaris [8] was Active.
Regarding `CC(=O)C1=NN2c3cc(C)ccc3OC[C@H]2[C@@]1(CCCN1CCOCC1)c1ccccc1`, the IC50 amounted to 1 nM in data set [1] and 6300 nM in data set [7]. Further, the “Ratio IC50” value in data set [6] is 1.4. Further, the EC50 with A2780 came to 11 nM.

By IC50 is commonly meant the concentration that gives 50% inhibition. A low value points to greater potency. One may read the half-life as the time in which the quantity being followed falls by half. For orientation: clearance means the rate of elimination divided by the concentration. Higher therefore signals efficient removal. One may read the solubility as the concentration that dissolves in the medium under given conditions. Higher therefore signals much dissolved substance. By EC50 is commonly meant the concentration at which the effect is half-maximal.
